Shown are actives, neighbours in structure and some others; about 3.5% of the full set was active somewhere.
FLuc inh counter: inhibits firefly luciferase, flagging false hits in luciferase inhibition screens; ATPLite firefly luciferase biochemical luminescence, 10 min; inhibition, % at 10 µM; actives 1.5% (n = 200,000); AID 1006;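 active = inhibition above about 50% when tested at 10 µM, limit read from the data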
Target sequence (P08659 whole entry, looked up): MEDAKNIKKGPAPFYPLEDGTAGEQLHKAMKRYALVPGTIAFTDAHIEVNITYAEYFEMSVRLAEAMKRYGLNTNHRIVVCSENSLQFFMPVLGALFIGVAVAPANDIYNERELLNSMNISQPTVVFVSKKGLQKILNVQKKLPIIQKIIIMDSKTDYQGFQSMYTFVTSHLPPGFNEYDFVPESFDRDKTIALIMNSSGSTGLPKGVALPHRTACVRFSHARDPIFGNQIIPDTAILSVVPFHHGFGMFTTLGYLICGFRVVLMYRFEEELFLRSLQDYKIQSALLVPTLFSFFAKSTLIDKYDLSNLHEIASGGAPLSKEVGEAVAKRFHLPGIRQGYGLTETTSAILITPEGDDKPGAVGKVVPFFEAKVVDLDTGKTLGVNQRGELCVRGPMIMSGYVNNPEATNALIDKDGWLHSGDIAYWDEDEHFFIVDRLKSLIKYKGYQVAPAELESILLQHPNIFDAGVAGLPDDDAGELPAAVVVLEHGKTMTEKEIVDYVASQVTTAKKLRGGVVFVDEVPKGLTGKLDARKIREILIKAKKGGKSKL
APP 5'UTR act: APP 5'UTR luciferase reporter activation. AID 1276. actives 1% (n = 190,000). activation, % at 2 µM. SH-SY5Y APP 5'UTR luciferase reporter, luminescence; zero percent = DMSO vehicle wells;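 active = activation above a set limit, based on mean plus 3 SD of controls, cut at about 140% in these data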
STAT1 act: STAT1 signaling activation; activation (% of control), % at 5.5 µM; NIH 3T3 STAT1-luciferase reporter, IFN-gamma, luminescence; 100% = IFN-gamma alone, no compound; actives 2.6% (n = 200,000);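 active = activation above the screen-wide mean activation plus 3 SD, cut at about 130% in these data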;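 also: raw ratio to IFN-gamma control signal so 100% means no change and 0% no light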
NF-kB neuron act: NF-kB expression increase, human neuronal cells | NF-kB reporter expression; active compounds read high | fold change at 12.5 µM | AID 1239 | actives 1.6% (n = 190,000); in the data active = fold change above about 3.3
Pf gametocyte: kills late stage P. falciparum gametocytes | actives 0.065% (n = 150,000) | inhibition, % at 10.9 µM | P. falciparum stage V gametocytes, ATP luminescence, 24 h;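 active = inhibition above the mean plus 3 SD of compounds within the control limits, set per campaign, cut at about 38% in these data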;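 also: 0% = DMSO wells and 100% = medium only without gametocytes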
FLuc stim CS: affects firefly luciferase, flagging false hits in luciferase stimulation screens; P08659; ATPlite luciferase biochemical, luminescence, 10 min; 0 = ATP-free wells, 1 = DMSO control; activation factor at 10 µM; 200,000 tested, under 10 active;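 active = luciferase activation factor, scaled between plate controls, of at least 2 with compound at 10 µM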
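Material: luciferase plus luciferin reagent, cell-free. Medium: PBS buffer for ATP. Also added: ATP substrate, dispensed from a 10.24 µM working solution in PBS. Doses: test compounds dosed from 2 mM stocks in 100% DMSO. Incubation: 10 min post-reagent at room temperature. Technique: light output (luminescence). Read-out basis: luminescence gain marking luciferase activators.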
Numbers without * were called inactive; · = no result shown.

SMILES | FLuc inh counter | APP 5'UTR act | STAT1 act | NF-kB neuron act | Pf gametocyte | FLuc stim CS
CCc1ccc(C(=O)Nc2nnn(CC)n2)cc1 | 86.7* | 100.2 | 104.0 | 3.67* | · | 0.1
O=C(N/N=C/c1cccnc1)c1cccs1 | · | · | · | · | 13.6 | ·
O=C(O)c1ccc(Oc2ccc(S(=O)(=O)c3ccc(C(=O)O)c(C(=O)O)c3)cc2)cc1 | · | · | · | · | 4.4 | ·
Cc1sc(NC(=O)c2cccs2)c(C(N)=O)c1C | 33.5 | 56.3 | 140.3* | 2.29 | · | 0.7
CC(C)c1cc(NCC2CCCO2)n2c(nc3ccccc32)c1C#N (centres undefined) | 0.3 | -9.6 | 91.9 | 0.78 | · | 1
NNS(=O)(=O)c1ccc(N2CCCC2=O)c([N+](=O)[O-])c1 | -5.6 | 9.5 | 101.1 | 1.08 | 28.0 | 1.1
N/C(=N\N=C\c1cccc(O)c1)c1nonc1N | 40.2 | 154.8* | 104.9 | 8.69* | 15.3 | 0.6
CN(c1ccc(OCC(=O)OCC(=O)NCc2ccco2)cc1)S(=O)(=O)c1ccc2ccccc2c1 | -7.8 | 18.0 | 103.7 | 1.06 | 0.9 | 1.1
Cc1ccc(-c2nnc(-c3ccccc3)o2)cc1Br | · | 42.8 | 124.6 | · | · | ·
COC(=O)/C(=C\C(=O)c1ccccc1)Nc1ccc(OC)cc1 | · | · | · | · | 0.0 | ·
O=C(Nc1ccc(CCC(=O)N2CCCC2)cc1)c1ncn[nH]1 | 0.2 | -2.8 | 104.2 | 0.96 | · | 1
CCOc1ccc(C(=O)NCc2ccc3c(c2)OCO3)cc1 | · | · | · | · | 13.7 | ·
CCN=c1scc(-c2ccco2)n1/N=C/c1ccc(O)cc1 | 29.2 | 78.5 | 110.3 | 1.14 | 1.8 | 0.7
Cc1ccccc1-c1nc2sc3c(c2c(=O)o1)CCC3 | 26.6 | 14.3 | 104.4 | 4.04* | · | 0.7
O=C(Nc1ccccc1C(=O)O)c1ccc(Cl)c(S(=O)(=O)N2CCOCC2)c1 | 60.0* | 9.3 | 53.4 | 0.72 | · | 0.4
CCC(C)/C(C)=N/NC(=O)c1ccc(COc2ccc(Cl)c(C)c2)cc1 (centres undefined) | -5.0 | 7.2 | 129.9* | 1.54 | 5.6 | 1.1
S=c1[nH]nc(-c2cc3c(s2)-c2ccccc2CC3)o1 | 8.8 | 23.9 | 117.5 | 1.57 | -5.5 | 0.9
Cc1c(C(=O)/C=C/c2cccs2)oc2ccc(F)cc12 | 84.5* | -8.9 | 98.3 | 2.59 | 11.9 | 0.2
O=C(c1ccc(Cl)c(Cl)c1)N1CCN(c2ccccn2)CC1 | · | · | · | · | 12.5 | ·
CCOc1ccc(-c2cn3ccccc3n2)cc1 | 96.8* | 207.3* | 50.0 | 4.8* | 12.6 | 0
CC(=O)c1c(C)[nH]c(C(=O)Nc2nc(-c3ccc(Cl)cc3)cs2)c1C | -1.6 | 7.4 | 101.2 | 0.35 | · | 1
CCCCSc1nnc2c(n1)[nH]c1ccccc12 | 16.5 | 30.0 | 139.6* | 2.31 | -30.6 | 0.8
CCCn1nc(CC(=O)OCC)c2ccccc2c1=O | -7.5 | -11.7 | 93.5 | 1.16 | · | 1.1
Cc1nnc(N2CCOCC2)c2nn(-c3ccccc3)c(C)c12 | -4.1 | -16.8 | 97.8 | 1.13 | 19.5 | 1
OCC1(CO)COC(CCc2ccccc2)=N1 | · | · | · | · | -18.9 | ·
SMILES | FLuc inh counter | APP 5'UTR act | STAT1 act | NF-kB neuron act | Pf gametocyte | FLuc stim CS
O=C(Nc1cnc2sccn2c1=O)c1ccc(Cl)cc1Cl | 25.6 | 39.2 | 131.9* | 1.54 | · | 0.7
CCCCN(CC(=O)NCc1ccc(F)cc1)C(=O)c1ccco1 | 0.2 | 3.4 | 97.6 | 1.17 | 1.2 | 1
CC(=O)Oc1ccc(NC(=O)CSc2ccccc2)cc1 | -1.6 | -0.7 | 106.4 | 4.15* | · | 1
COc1cccc2c1C(=O)O/C2=C/c1ccc2c(c1)OCO2 | 84.6* | 76.1 | 104.7 | 3.26 | · | 0.2
CCCCN1C(C)=CC(=C2C(=O)c3ccccc3C2=O)C=C1C | 77.3* | 180.5* | 82.2 | 3.17 | -5.9 | 0.2
O=C(O)c1cccc(NC(=O)c2ccc(Cl)c(S(=O)(=O)N3CCCCCC3)c2)c1 | 65.4* | 97.9 | 63.4 | 1.9 | 2.8 | 0.3
CCOC(=O)c1cnc(SCc2ccc(C(C)(C)C)cc2)nc1N | -2.4 | 19.8 | 101.1 | 1.45 | 0.8 | 1
O=C(NCCCn1ccnc1)C(=O)c1c[nH]c2ccccc12 | 6.4 | -19.9 | 95.4 | 1.09 | -3.2 | 0.9
O=C(CNC(=O)c1ccccc1)OC1CCCCC1 | 47.8 | 93.5 | 134.7* | 2.89 | -17.7 | 0.5
O=C(NCCc1ccccc1)c1ccc(Cl)c([N+](=O)[O-])c1 | 3.8 | 37.2 | 114.9 | 2.27 | · | 1
N#C/C(=C1/CCCCCN1)c1nc2ccccc2[nH]1 | -2.1 | 9.5 | 129.6* | 2.04 | -10.9 | 1
COC(=O)CCCC1=CC2=C(c3ccccc3)C(=O)C(C)(OC(=O)C3CCCC3)C(=O)C2=CN1CCc1c[nH]c2ccccc12 (centres undefined) | · | · | · | · | 11.6 | ·
CC(C)CCNC(=O)C1CCC(=O)N1C(C)C (centres undefined) | 0.7 | -6.8 | 93.2 | 1.14 | · | 1
O=C(Nc1nccs1)c1sc2ccccc2c1Cl | 85.1* | 234.5* | 105.9 | 7.01* | · | 0.1
O=C(N/N=C/c1cc2c(cc1[N+](=O)[O-])OCO2)c1ccccn1 | · | 12.6 | 97.7 | · | -10.4 | ·
COc1cc(SC)ccc1C(=O)Nc1ccc(C)cc1 | 53.8* | 184.2* | 146.3* | 6.57* | 6.6 | 0.5
COc1ccccc1OCc1nnc(SCC(=O)c2cc(Cl)ccc2OC)o1 | -7.2 | 5.1 | 97.0 | 1.28 | 15.9 | 1.1
Cc1ccc(N/N=C(\C#N)C(=N)N2CCOCC2)cc1 | 16.5 | 22.1 | 137.0* | 1.9 | · | 0.8
CC(C)=CC(=O)Nc1ccc2c(c1)OCO2 | 51.1* | 126.1 | 111.1 | 4.53* | · | 0.5
Cc1ccc(C2=NN=C(NC(=O)C(F)(F)F)SC2)cc1 | 33.5 | 47.5 | 104.2 | 4.28* | · | 0.7
O=C(c1ccccn1)N1N=C2/C(=C/c3ccc(F)cc3)CCCC2C1c1ccc(F)cc1 (centres undefined) | -4.3 | -5.5 | 99.9 | 0.87 | -18.3 | 1
CN(C)c1ccc(/C=C(/C#N)C(=O)NCc2ccccc2)o1 | 8.2 | 38.2 | 128.6* | 1.52 | 22.0 | 0.9
N#C/C(=N\Nc1ccccc1)C(=N)N1CCOCC1 | 14.4 | 19.7 | 111.1 | 1.52 | -15.5 | 0.9
CCOC(=S)SCC(=O)Nc1nc(-c2ccccc2)cs1 | -2.7 | -4.6 | 97.5 | 3.26 | -4.8 | 1
Cc1nnc(SC(C)C)n(N)c1=O | -10.1 | -5.5 | 96.1 | 1.1 | -1.1 | 1.1
Cc1cc(C(=O)COC(=O)C(C)NC(N)=O)c(C)n1Cc1ccco1 (centres undefined) | 66.9* | 8.7 | 106.4 | 1.61 | -51.5 | 0.3
Cc1ccc(-c2nc3ccccc3n2C)o1 | 67.5* | 46.1 | 129.5* | 3.61* | · | 0.3
CC1=CC(=C2C(=O)c3ccccc3C2=O)C=C(C)O1 | 2.5 | 11.3 | 124.1 | 2.37 | · | 1
COc1ccc(OC)c(C(=O)Nc2ccc3[nH]ccc3c2)c1 | · | · | · | · | -15.1 | ·
COC(=O)c1ccc(-c2nc(O)c(C)s2)cc1 | 15.2 | -3.1 | 100.9 | 1.08 | · | 0.8
